Active and inactive are the calls of the source. No cut-off for these calls is given here.
Key:
[1] = target: Human immunodeficiency virus type 1 integrase (Human immunodeficiency virus 1, UniProt Q7ZJM1); assay: Inhibition of HIV1 His6-tagged integrase assessed as inhibition of interaction with recombinant flag-tagged LEDGF/p75 incubated for 30 mins prior to substrate addition measured after 1 hr by AlphaScreen assay
Method in brief: (§1)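 AlphaScreen in 25 mM Tris-HCl pH 7.4, 150 mM NaCl, 1 mM MgCl2, 0.01% Tween-20 and 0.1% BSA. His6-integrase (300 nM final) was preincubated with compound for 30 min at 4°C. Flag-LEDGF/p75 (100 nM) was then added for 1 h at 4°C. Ni-chelate acceptor and anti-flag donor beads (20 μg/ml each) followed for 1 h at 30°C, protected from light. Acceptor emission was read.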

[2] = target: Human immunodeficiency virus type 1 integrase (Human immunodeficiency virus 1) (UniProt Q7ZJM1); assay: Inhibition of HIV1 His6-tagged integrase assessed as inhibition of interaction with recombinant flag-tagged LEDGF/p75 at 100 uM incubated for 30 mins prior to substrate addition measured after 1 hr by AlphaScreen assay; method in brief: as §1
Chain of Human immunodeficiency virus type 1 integrase (Human immunodeficiency virus 1) (Q7ZJM1 as listed by the source): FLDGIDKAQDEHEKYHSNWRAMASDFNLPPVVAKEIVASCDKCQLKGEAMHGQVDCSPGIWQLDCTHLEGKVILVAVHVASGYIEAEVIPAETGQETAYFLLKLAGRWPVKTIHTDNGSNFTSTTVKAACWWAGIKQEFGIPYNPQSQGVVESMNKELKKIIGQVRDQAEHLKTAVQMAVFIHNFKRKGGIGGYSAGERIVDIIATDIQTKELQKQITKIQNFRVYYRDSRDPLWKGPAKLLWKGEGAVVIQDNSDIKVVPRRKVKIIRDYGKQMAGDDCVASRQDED

[3] = system: Human immunodeficiency virus; assay: Antiviral activity against HIV 3B infected in human MT4 cells assessed as inhibition of virus-induced cytopathic effect by MTT assay; format: functional, organism-based; details: Human immunodeficiency virus 1, 3B
Method in brief: (§2)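 HIV(IIIB) stock titrated on MT-4 cells to set the CCID50. MT-4 cells were infected with 100-300 CCID50 in the presence of five-fold serial compound dilutions. Protection from virus-induced cytopathic effect was read spectrophotometrically as MTT reduction to formazan by viable cells. EC50 is the concentration giving 50% protection. CC50 was determined in parallel on cells.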

[4] = Selectivity index, ratio of CC50 for human MT4 cells to EC50 for HIV 3B; format: toxicity, cell-based; details: read-out: Ratio CC50/EC50; method in brief: as §2

Chain of Human immunodeficiency virus type 1 integrase (Q7ZJM1 whole entry): as the sequence (Q7ZJM1 as listed by the source) above

For `COc1ccc(/C=C2\SC(=S)N(C(C(=O)O)C(C)C)C2=O)cc1` (stereo not given), the IC50 [1] was 41.3 µM.
For `CCOc1ccc(/C=C2\SC(=S)N(C(C(=O)O)C(C)C)C2=O)cc1OC` (stereo not given), the inhibition [2] was 28%.
Compound `COc1cc(/C=C2\SC(=S)N(C(C(=O)O)C(C)C)C2=O)ccc1O` (stereo not given) has an inhibition [2] of 43%.
With `COc1ccc(/C=C2\SC(=S)N(C(C)C(=O)O)C2=O)cc1` (stereo not given) the inhibition [2] was 47%.
`COc1ccc(/C=C2\SC(=S)N(C(C)CC(=O)O)C2=O)cc1` (stereo not given) showed an inhibition [2] of 29%.
For `CCC(C(=O)O)N1C(=O)/C(=C/c2ccc(OC)cc2)SC1=S` (stereo not given), the inhibition [2] was 54% and the IC50 [1] was over 100 µM.
For `COc1ccc(/C=C2\SC(=S)N(CC(=O)O)C2=O)cc1`, the inhibition [2] was 36%.
With `COc1ccc(/C=C2\SC(=S)N(C(C(=O)O)C(C)C)C2=O)cc1OC` (stereo not given) the inhibition [2] was “inactive”.
With `CCOc1cc(/C=C2\SC(=S)N(C(C(=O)O)C(C)C)C2=O)ccc1O` (stereo not given) the IC50 [1] was 25 µM.
`CCOc1cc(/C=C2\SC(=S)N(C(C(=O)O)C(C)C)C2=O)ccc1OC` (stereo not given) gave an inhibition [2] of 20%.
In the case of `CC(C)C(C(=O)O)N1C(=O)/C(=C/c2cccc3ccccc23)SC1=S` (stereo not given), the inhibition [2] is reported as 89% and the IC50 [1] is reported as 18.7 µM.
Compound `COc1ccc(/C=C2\SC(=S)N(CCC(=O)O)C2=O)cc1` has an inhibition [2] of 66%, an IC50 [1] of over 100 µM and an EC50 [3] of 2.41 µM. It also gave a selectivity ratio [4] of 61.
`CC(C)C(C(=O)O)N1C(=O)/C(=C/c2ccc(O)cc2)SC1=S` (stereo not given) showed an inhibition [2] of 77% and an IC50 [1] of 43.7 µM.
Compound `COc1ccc2nc(/C=C3\SC(=S)N(C(C(=O)O)C(C)C)C3=O)ccc2c1` (stereo not given) has an IC50 [1] of 15.8 µM.

Source: ChEMBL document CHEMBL3596155, “Optimization of rhodanine scaffold for the development of protein-protein interaction inhibitors” (Bioorg Med Chem, 2015)
